# ChEMBL document CHEMBL1671691 (Antimicrob Agents Chemother, 2010)
# pEC50: −log10 of the molar value.
# Legend:
# Influenza A virus [1] = assay: Antiviral activity against sInfluenza A virus (A/Washington/29/2009(H1N1)) infected in MDCK cells from Mill Hill assessed as log reduction in viral titer at 42.7 uM after 24 hrs by immunofluorescent assay; format: functional, Influenza A virus (A/Washington/29/2009(H1N1))
# In short: (§1)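 MDCK cells (ATCC or Mill Hill) infected with 2009 pandemic H1N1 at MOI ~0.01, 1 h adsorption at 4°C, washed. DMEM with 2 μg/ml TPCK-trypsin plus drug for 24 h at 37°C. Supernatants titrated on MDCK cells by focus formation: methanol/acetic acid fixation, anti-nucleoprotein MAbs, FITC secondary, foci counted. Titre as log10 FFU per 100 μl; detection limit <10 FFU; quadruplicate wells.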
# Influenza A virus [2] = assay: Antiviral activity against sInfluenza A virus (A/California/04/2009(H1N1)) infected in MDCK cells from ATCC assessed as log reduction in viral titer at 4.7 uM after 24 hrs by immunofluorescent assay; format: functional; in short: as §1
# Influenza A virus [3] = assay: microbe, parasite or virus in culture; settings: MDCK, 72 h
# Influenza A virus [4] = assay: Antiviral activity against Influenza A virus (A/California/04/2009(H1N1)) infected in MDCK cells from ATCC assessed as log reduction in viral titer at 1.6 uM after 24 hrs by immunofluorescent assay; format: functional
# In short: (§2)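 Yield reduction in MDCK-ATCC or MDCK-Mill Hill cells infected at MOI ∼0.01. Adsorption 1 h at 4°C, washed, then DMEM with 2 μg/ml TPCK-trypsin and drug. At 24 h, supernatants were titrated by immunofluorescent focus assay on MDCK cells with anti-NP monoclonals and FITC secondary. Titres as log10 FFU per 100 μl; detection limit <10 FFU. Quadruplicate, mean ± SD.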
# Influenza A virus [5] = assay: Antiviral activity against sInfluenza A virus (A/Washington/29/2009(H1N1)) infected in MDCK cells from ATCC assessed as log reduction in viral titer at 14.2 uM after 24 hrs by immunofluorescent assay; format: functional, Influenza A virus (A/Washington/29/2009(H1N1)); in short: as §1
# Influenza A virus [6] = assay: Antiviral activity against sInfluenza A virus (A/California/04/2009(H1N1)) infected in MDCK cells from ATCC assessed as log reduction in viral titer at 42.7 uM after 24 hrs by immunofluorescent assay; format: functional; in short: as §1
# Influenza A virus [7] = assay: microbe, parasite or virus in culture; settings: (A/Brazil/1067/2008(H1N1)), MDCK, 72 h
# Influenza A virus [8] = assay: Antiviral activity against Influenza A virus (A/Mexico/4604/2009(H1N1)) infected in MDCK cells from Mill Hill assessed as log reduction in viral titer at 14.2 uM after 24 hrs by immunofluorescent assay; format: functional; in short: as §2
# Influenza A virus [9] = assay: Antiviral activity against Influenza A virus (A/California/04/2009(H1N1)) infected in MDCK cells from Mill Hill assessed as inhibition of viral replication after 3 days by microscopic analysis using crystal violet stain; format: functional
# Influenza A virus [10] = assay: Antiviral activity against Influenza A virus (A/Mexico/4604/2009(H1N1)) infected in MDCK cells from Mill Hill assessed as log reduction in viral titer at 128 uM after 24 hrs by immunofluorescent assay; format: functional; in short: as §2
# Influenza A virus [11] = assay: Antiviral activity against Influenza A virus (A/California/04/2009(H1N1)) infected in MDCK cells from ATCC assessed as inhibition of viral replication after 3 days by microscopic analysis using crystal violet stain; format: functional
# In short: (§3)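 Confluent MDCK-ATCC monolayers infected with virus diluted to give 15–45 plaques/well. Adsorption 1 h at 37°C without drug, then washed. Overlaid with 0.8% agarose in MEM containing drug plus TPCK-trypsin: 3 μg/ml for seasonal viruses, 2 μg/ml for 2009 A(H1N1). Incubated 3 days at 37°C, 5% CO2. Ethanol-fixed, crystal violet-stained, plaques counted. EC50 by curve fit; duplicates on three occasions, mean ± SD.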
# Influenza A virus [12] = assay: Antiviral activity against Influenza A virus (A/Mexico/4604/2009(H1N1)) infected in MDCK cells from Mill Hill assessed as inhibition of viral replication after 3 days by microscopic analysis using crystal violet stain; format: functional
# Influenza A virus [13] = assay: Antiviral activity against sInfluenza A virus (A/California/04/2009(H1N1)) infected in MDCK cells from Mill Hill assessed as log reduction in viral titer at 4.7 uM after 24 hrs by immunofluorescent assay; format: functional; in short: as §1
# Influenza A virus [14] = assay: Antiviral activity against Influenza A virus (A/Mexico/4604/2009(H1N1))infected in MDCK cells from Mill Hill assessed as log reduction in viral titer at 4.7 uM after 24 hrs by immunofluorescent assay; format: functional; in short: as §2
# Influenza A virus [15] = assay: Antiviral activity against sInfluenza A virus (A/Washington/29/2009(H1N1)) infected in MDCK cells from Mill Hill assessed as log reduction in viral titer at 4.7 uM after 24 hrs by immunofluorescent assay; format: functional, Influenza A virus (A/Washington/29/2009(H1N1)); in short: as §1
# Influenza A virus [16] = assay: Antiviral activity against Influenza A virus (A/Illinois/10/2009(H1N1)) infected in MDCK cells from ATCC assessed as log reduction in viral titer at 42.7 uM after 24 hrs by immunofluorescent assay; format: functional; in short: as §2
# Influenza A virus [17] = assay: Antiviral activity against sInfluenza A virus (A/California/04/2009(H1N1)) infected in MDCK cells from ATCC assessed as log reduction in viral titer at 128 uM after 24 hrs by immunofluorescent assay; format: functional; in short: as §1
# Influenza A virus [18] = assay: Antiviral activity against Influenza A virus (A/Mexico/4604/2009(H1N1)) infected in MDCK cells from Mill Hill assessed as log reduction in viral titer at 42.7 uM after 24 hrs by immunofluorescent assay; format: functional; in short: as §2
# Influenza A virus [19] = assay: microbe, parasite or virus in culture; settings: MDCK, 72 h; remark: listed apart in the source
# Influenza A virus [20] = assay: Antiviral activity against Influenza A virus (A/Illinois/10/2009(H1N1)) infected in MDCK cells from ATCC assessed as log reduction in viral titer at 128 uM after 24 hrs by immunofluorescent assay; format: functional; in short: as §2
# Influenza A virus [21] = assay: Antiviral activity against sInfluenza A virus (A/California/04/2009(H1N1)) infected in MDCK cells from Mill Hill assessed as log reduction in viral titer at 14.2 uM after 24 hrs by immunofluorescent assay; format: functional; in short: as §1
# Influenza A virus [22] = assay: Antiviral activity against Influenza A virus (A/Illinois/10/2009(H1N1)) infected in MDCK cells from Mill Hill assessed as log reduction in viral titer at 42.7 uM after 24 hrs by immunofluorescent assay; format: functional; in short: as §2
# Influenza A virus [23] = assay: Antiviral activity against sInfluenza A virus (A/Washington/29/2009(H1N1))) infected in MDCK cells from Mill Hill assessed as log reduction in viral titer at 14.2 uM after 24 hrs by immunofluorescent assay; format: functional, Influenza A virus (A/Washington/29/2009(H1N1)); in short: as §1
# Influenza A virus [24] = assay: Antiviral activity against adamantane-, oseltamivir-, zanamivir-susceptible Influenza A virus (A/Georgia/17/2006(H1N1)) infected in MDCK cells assessed as inhibition of viral replication after 3 days by microscopic analysis using crystal violet stain; format: functional, organism-based; settings: 72 h; in short: as §3
# Influenza A virus [25] = assay: Antiviral activity against Influenza A virus (A/Illinois/10/2009(H1N1)) infected in MDCK cells from Mill Hill assessed as log reduction in viral titer at 4.7 uM after 24 hrs by immunofluorescent assay; format: functional; in short: as §2
structure (smiles),measurement,setting,value
NC(=O)c1nc(F)cnc1O [FAVIPIRAVIR],log10FFU,Influenza A virus [1],1.5
same,log10FFU,Influenza A virus [2],1.8
same,pEC50,Influenza A virus [3],5.44
same,log10FFU,Influenza A virus [4],2.7
same,log10FFU,Influenza A virus [5],2.2
same,log10FFU,Influenza A virus [6],<1
same,pEC50,Influenza A virus [7],5.73
same,log10FFU,Influenza A virus [8],4.6
same,log10FFU,Influenza A virus [9],3.75
same,log10FFU,Influenza A virus [10],<1
same,log10FFU,Influenza A virus [11],0.48
same,log10FFU,Influenza A virus [12],36.16
same,log10FFU,Influenza A virus [13],3.6
same,log10FFU,Influenza A virus [14],6.2
same,log10FFU,Influenza A virus [15],4.7
same,log10FFU,Influenza A virus [16],2.1
same,log10FFU,Influenza A virus [17],<1
same,log10FFU,Influenza A virus [18],2.1
same,pEC50,Influenza A virus [19],6.42
same,log10FFU,Influenza A virus [20],<1
same,log10FFU,Influenza A virus [21],2.3
same,log10FFU,Influenza A virus [22],1.7
same,log10FFU,Influenza A virus [23],3.1
same,pEC50,Influenza A virus [24],5.84
same,log10FFU,Influenza A virus [25],3.8
